Measured values as given in ChEMBL document CHEMBL3792345, “Isoquinoline-1,3-diones as Selective Inhibitors of Tyrosyl DNA Phosphodiesterase II (TDP2)” (J Med Chem, 2016).
Activity calls are given as the source filed them.

What was measured:
[1] = biological target: T1, Tyrosyl-DNA phosphodiesterase 1 (Homo sapiens, UniProt Q9NUW8); experiment: Inhibition of recombinant TDP1 (unknown origin) using 5'-[32P]-labeled single stranded oligonucleotide DNA containing 3'-phophotyrosine (N14Y) as substrate at 111 uM incubated for 15 mins by PAGE assay
[2] = biological target: T2, Tyrosyl-DNA phosphodiesterase 2 (Homo sapiens, UniProt O95551); experiment: Inhibition of human TDP2 expressed in DT40 cells (TDP2-knockout) using 18-mer single stranded oligonucleotide DNA as substrate incubated for 15 mins by PAGE assay
T2 sequence (O95551 whole entry): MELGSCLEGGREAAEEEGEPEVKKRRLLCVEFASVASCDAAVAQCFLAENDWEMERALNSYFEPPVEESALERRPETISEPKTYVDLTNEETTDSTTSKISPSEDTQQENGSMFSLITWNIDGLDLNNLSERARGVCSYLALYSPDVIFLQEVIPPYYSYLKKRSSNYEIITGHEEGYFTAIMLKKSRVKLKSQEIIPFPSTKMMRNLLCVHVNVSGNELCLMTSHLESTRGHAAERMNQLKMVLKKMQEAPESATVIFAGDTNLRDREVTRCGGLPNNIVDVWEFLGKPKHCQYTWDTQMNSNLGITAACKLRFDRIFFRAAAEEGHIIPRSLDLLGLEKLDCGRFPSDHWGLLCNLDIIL
Procedure, shortened: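 Extract from 1 × 10⁷ TDP2−/− DT40 cells complemented with human TDP2, prepared as the TDP1 extracts. 1 nM TY18 substrate (α³²P-cordycepin-3′-labelled 18-mer) with 5 μg/mL extract ± inhibitor, 15 min at room temperature. Products resolved on gel.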

[3] = biological target: T2, Tyrosyl-DNA phosphodiesterase 2; experiment: Inhibition of recombinant human TDP2 using 18-mer single stranded oligonucleotide DNA as substrate incubated for 15 mins by PAGE assay
Procedure, shortened: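 1 nM TY18 substrate (α³²P-cordycepin-3′-labelled 18-mer ssDNA) with 25 pM recombinant human TDP2, 15 min at room temperature in LMP2 buffer (pH 7.5, 5 mM MgCl₂). Dose–response at 1.4, 4.1, 12.3, 37, 111 μM, resolved on gels. IC50 is mean ± SD of at least three independent experiments.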

[4] = Cytotoxicity against chicken DT40 knockout cells expressing human TDP2 after 72 hrs by ATPlite assay; assay type: functional; settings: Gallus gallus, DT40, 72 h
Procedure, shortened: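 DT40 cells lacking endogenous TDP2 and complemented with human TDP2, following an earlier protocol. For synergy, the compound was combined with different etoposide concentrations.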

Gallus gallus = organism: Gallus gallus; experiment: Potentiation of ETP-induced cytotoxicity against chicken DT40 knockout cells expressing human TDP2 after 72 hrs by ATPlite assay; assay type: functional, cell-based
Procedure, shortened: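 DT40 cells lacking endogenous TDP2 and complemented with human TDP2, following an earlier protocol. CC90 is the concentration killing 90% of cells, measured without etoposide. For synergy, the compound was combined with different etoposide concentrations.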

[5] = biological target: T1, Tyrosyl-DNA phosphodiesterase 1; experiment: Inhibition of recombinant TDP1 (unknown origin) using 5'-[32P]-labeled single stranded oligonucleotide DNA containing 3'-phophotyrosine (N14Y) as substrate incubated for 15 mins by PAGE assay
[6] = biological target: T1, Tyrosyl-DNA phosphodiesterase 1; experiment: Inhibition of human TDP1 expressed in DT40 cells (TDP1-knockout) using N14Y single stranded oligonucleotide DNA as substrate incubated for 15 mins by PAGE assay

T1 sequence (Q9NUW8 whole entry): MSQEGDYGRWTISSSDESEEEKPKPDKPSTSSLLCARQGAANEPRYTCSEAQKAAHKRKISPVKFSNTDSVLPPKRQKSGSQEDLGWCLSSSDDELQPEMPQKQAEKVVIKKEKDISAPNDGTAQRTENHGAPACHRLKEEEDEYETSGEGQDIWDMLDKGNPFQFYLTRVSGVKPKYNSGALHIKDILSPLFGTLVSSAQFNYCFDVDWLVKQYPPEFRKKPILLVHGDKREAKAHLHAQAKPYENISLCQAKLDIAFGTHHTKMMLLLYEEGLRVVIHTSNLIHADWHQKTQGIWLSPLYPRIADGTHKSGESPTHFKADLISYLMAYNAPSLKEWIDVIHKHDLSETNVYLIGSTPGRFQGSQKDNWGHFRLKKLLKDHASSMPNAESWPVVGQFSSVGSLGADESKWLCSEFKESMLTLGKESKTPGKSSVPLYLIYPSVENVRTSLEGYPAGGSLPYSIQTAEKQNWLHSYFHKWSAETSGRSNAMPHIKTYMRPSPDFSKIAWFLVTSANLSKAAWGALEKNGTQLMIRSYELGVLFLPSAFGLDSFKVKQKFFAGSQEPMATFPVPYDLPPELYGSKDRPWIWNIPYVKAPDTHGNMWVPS

Row | inhibition [1] | IC50 [2] | IC50 [3] | IC50 [5] | IC50 [6] | Structure (SMILES) | CC90 [4] | Activity (Gallus gallus)
1 | inactive | > 111 µM | 23 µM | – | – | O=C1Cc2cc(-c3ccccc3)ccc2C(=O)N1 | – | –
2 | inactive | – | 25 µM | – | – | O=C1Cc2ccccc2C(=O)N1 | – | –
3 | inactive | – | 19 µM | – | – | O=C1Cc2cc([N+](=O)[O-])ccc2C(=O)N1 | – | –
4 | inactive | – | > 111 µM | – | – | Nc1cccc(-c2ccc3c(c2)C(=O)NC(=O)C3)c1 | – | –
5 | inactive | > 111 µM | 9.3 µM | – | – | O=C1Cc2cc(-c3cnc4ccccc4c3)ccc2C(=O)N1 | – | –
6 | inactive | 50 µM | 13 µM | – | – | O=C1Cc2ccc(-c3ccco3)cc2C(=O)N1 | – | –
7 | inactive | – | > 111 µM | – | – | O=C1Cc2c(cccc2-c2ccco2)C(=O)N1 | – | –
8 | inactive | 3.5 µM | 7 µM | – | – | O=C1Cc2cc(C(F)(F)F)ccc2C(=O)N1 | – | –
9 | inactive | 5.2 µM | 3 µM | – | – | O=C1Cc2ccc(C(=O)O)cc2C(=O)N1 | > 50 µM | inactive
10 | inactive | 55 µM | 42 µM | – | – | Nc1cccc(-c2ccc3c(c2)CC(=O)NC3=O)c1 | – | –
11 | inactive | – | 15 µM | – | – | O=C1Cc2ccc(-c3cccc(O)c3)cc2C(=O)N1 | – | –
12 | inactive | 2.6 µM | 7.5 µM | – | – | O=C1Cc2cccc(I)c2C(=O)N1 | – | –
13 | inactive | 11 µM | 5.1 µM | – | – | O=C1Cc2cc(-c3nc4ccccc4s3)ccc2C(=O)N1 | 12 µM | inactive
14 | inactive | – | 19 µM | – | – | O=C1Cc2cccc(-c3cccc([N+](=O)[O-])c3)c2C(=O)N1 | – | –
15 | inactive | 4.5 µM | 6.4 µM | – | – | O=C1Cc2cc(-c3ccc(Cl)cc3)ccc2C(=O)N1 | – | –
16 | inactive | – | 26 µM | – | – | O=C1Cc2cccc(-c3cccc(O)c3)c2C(=O)N1 | – | –

Row | inhibition [1] | IC50 [2] | IC50 [3] | IC50 [5] | IC50 [6] | Structure (SMILES) | CC90 [4] | Activity (Gallus gallus)
17 | inactive | 23 µM | 16 µM | – | – | O=C1Cc2cc(-c3cccnc3)ccc2C(=O)N1 | – | –
18 | inactive | – | 14 µM | – | – | O=C1Cc2ccc(-c3ccc(O)cc3)cc2C(=O)N1 | – | –
19 | inactive | – | 20 µM | – | – | O=C1Cc2ccc(-c3cccnc3)cc2C(=O)N1 | – | –
20 | inactive | – | > 111 µM | – | – | O=C1Cc2cc(-c3ccccc3C(=O)O)ccc2C(=O)N1 | – | –
21 | inactive | 6.5 µM | 8 µM | – | – | O=C1Cc2cc(-c3cccc(Br)c3)ccc2C(=O)N1 | – | –
22 | inactive | – | 9.8 µM | – | – | O=C1Cc2ccc(I)cc2C(=O)N1 | – | –
23 | inactive | – | > 111 µM | – | – | O=C1Cc2cc(Cc3ccccc3)ccc2C(=O)N1 | – | –
24 | – | 25 µM | 10 µM | > 111 µM | > 111 µM | O=C1Cc2cc(-c3ccco3)ccc2C(=O)N1 | – | inactive
25 | inactive | – | > 37 µM | – | – | O=C1Cc2c(Br)cccc2C(=O)N1 | – | –
26 | inactive | – | 11 µM | – | – | O=C1Cc2cc(Br)ccc2C(=O)N1 | – | –
27 | inactive | – | > 111 µM | – | – | O=C1Cc2cc(C(=O)O)ccc2C(=O)N1 | – | –
28 | inactive | 40 µM | 36 µM | – | – | Nc1ccc(-c2ccc3c(c2)CC(=O)NC3=O)cc1 | – | –
29 | inactive | 3.3 µM | 5.6 µM | – | – | O=C1Cc2cc(-c3cccc(Cl)c3)ccc2C(=O)N1 | – | –
30 | inactive | 9.3 µM | 7.6 µM | – | – | O=C1Cc2cc(I)ccc2C(=O)N1 | 9.5 µM | inactive
31 | inactive | 3.2 µM | 1.7 µM | – | – | O=C1Cc2ccc(-c3cccc(Cl)c3)cc2C(=O)N1 | – | –
32 | inactive | 35 µM | 13 µM | – | – | O=C1Cc2cc(-c3cccc(O)c3)ccc2C(=O)N1 | – | –

More lines, now with the values behind:

Row | Structure (SMILES) | inhibition [1] | IC50 [2] | IC50 [3] | IC50 [5] | IC50 [6] | CC90 [4] | Activity (Gallus gallus)
33 | O=C1Cc2ccc(-c3ccc(Br)cc3)cc2C(=O)N1 | inactive | – | 7.1 µM | – | – | – | –
34 | Nc1c2c(nn1-c1ccccc1)CC(=O)NC2=O | inactive | – | > 111 µM | – | – | – | –
35 | CS(=O)(=O)Nc1ccc(-c2ccc3c(c2)CC(=O)NC3=O)cc1 | inactive | 2.2 µM | 1.9 µM | – | – | – | –
36 | O=C1Cc2cc(C(=O)c3cccc([N+](=O)[O-])c3)ccc2C(=O)N1 | inactive | – | 11 µM | – | – | – | –
37 | CCOC(=O)C1C(=O)NC(=O)c2ccc(Br)cc21 (configuration not stated) | inactive | – | 14 µM | – | – | – | –
38 | CS(=O)(=O)Nc1cccc(-c2ccc3c(c2)C(=O)NC(=O)C3)c1 | inactive | – | 4.5 µM | – | – | – | –
39 | O=C1Cc2cc(-c3cccc([N+](=O)[O-])c3)ccc2C(=O)N1 | inactive | 25 µM | 10 µM | – | – | – | –
40 | CC(=O)c1cccc(-c2ccc3c(c2)CC(=O)NC3=O)c1 | inactive | 15 µM | 5.5 µM | – | – | – | –
41 | NC(=O)c1cccc(-c2ccc3c(c2)CC(=O)NC3=O)c1 | inactive | – | 16 µM | – | – | – | –
42 | O=C1Cc2cc(-c3ccco3)ccc2C(=O)N1O | – | – | > 111 µM | > 111 µM | – | – | –
43 | O=C1Cc2cc(-c3ccc(C(F)(F)F)cc3)ccc2C(=O)N1 | inactive | 2.7 µM | 3.2 µM | – | – | – | –
44 | Nc1c2c(nn1-c1ccc(F)cc1)CC(=O)NC2=O | inactive | – | > 111 µM | – | – | – | –
45 | Nc1c2c(nn1-c1ccccn1)CC(=O)NC2=O | inactive | – | > 111 µM | – | – | – | –
46 | O=C1Cc2ccc(-c3cccc([N+](=O)[O-])c3)cc2C(=O)N1 | inactive | – | 11 µM | – | – | – | –
47 | O=C1Cc2cc(-c3ccc(F)c(Cl)c3)ccc2C(=O)N1 | inactive | 5.3 µM | 4.1 µM | – | – | – | –
48 | O=C1Cc2ccc(C(=O)c3cccc([N+](=O)[O-])c3)cc2C(=O)N1 | inactive | – | 5.4 µM | – | – | – | –

Row | Structure (SMILES) | inhibition [1] | IC50 [2] | IC50 [3] | IC50 [5] | IC50 [6] | CC90 [4] | Activity (Gallus gallus)
49 | C=CC(=O)Nc1ccc(-c2ccc3c(c2)CC(=O)NC3=O)cc1 | inactive | – | 10 µM | – | – | – | –
50 | O=C1Cc2ccc(-c3ccco3)cc2C(=O)N1O | inactive | – | > 111 µM | – | – | – | –
51 | CC(=O)Nc1c2c(nn1-c1ccccc1)CC(=O)NC2=O | inactive | – | > 111 µM | – | – | – | –
52 | O=C1Cc2cc(-c3cccc(-c4ccccc4)c3)ccc2C(=O)N1 | inactive | – | > 111 µM | – | – | – | –
53 | O=C1Cc2cc(-c3ccc(F)cc3F)ccc2C(=O)N1 | inactive | 5.5 µM | 4.5 µM | – | – | – | –
54 | O=C1NC(=O)c2ccc(Br)c3cccc1c23 | inactive | – | > 111 µM | – | – | – | –
55 | O=C1Cc2cc(-c3cccc(C(=O)O)c3)ccc2C(=O)N1 | inactive | 42 µM | 21 µM | – | – | – | –
56 | COc1ccc(-c2ccc3c(c2)CC(=O)NC3=O)cc1F | inactive | 4.3 µM | 3 µM | – | – | – | –
57 | CS(=O)(=O)Nc1cccc(-c2ccc3c(c2)CC(=O)NC3=O)c1 | inactive | 25 µM | 18 µM | – | – | – | –
58 | COc1cccc(OC)c1-c1ccc2c(c1)CC(=O)NC2=O | inactive | – | > 37 µM | – | – | – | –
59 | C=CC(=O)Nc1cccc(-c2ccc3c(c2)C(=O)NC(=O)C3)c1 | inactive | – | 11 µM | – | – | – | –
60 | O=C1Cc2c(cccc2-c2cccc([N+](=O)[O-])c2)C(=O)N1 | inactive | – | > 37 µM | – | – | – | –
61 | O=c1[nH]c(=O)c2ccc(-c3ccccc3)cc2[nH]1 | inactive | – | > 111 µM | – | – | – | –
62 | COc1ccc(OC)c(-c2ccc3c(c2)CC(=O)NC3=O)c1 | inactive | – | 16 µM | – | – | – | –
63 | O=C1NC(=O)c2ccc(-c3ccco3)c3cccc1c23 | inactive | – | > 111 µM | – | – | – | –
64 | O=C1Cc2cc(-c3ccc(C(=O)O)cc3)ccc2C(=O)N1 | inactive | – | 30 µM | – | – | – | –
